Data published in ChEMBL document CHEMBL1687738, “Effect of Candida glabrata FKS1 and FKS2 mutations on echinocandin sensitivity and kinetics of 1,3-beta-D-glucan synthase: implication for the existing susceptibility breakpoint” (Antimicrob Agents Chemother, 2009).
≈ marks a conversion by molar mass, not a printed value. Starred links: 1 amine or outer side, 2 acyl side, 3 side chain; linkers in the order of their positions; H or OH if unused. Positions of bridges follow the written chain, without caps; N, C: chain ends. Non-standard residues stand in square brackets, D forms with d. Residues, ends and D or L forms follow the SMILES beside them. *: point of attachment. pTerphenylCO(4''-OnC5H11) = CCCCCOc1ccc(-c2ccc(-c3ccc(C(=O)*)cc3)cc2)cc1; Orn(4R-OH,5R-OH) = O=C([C@H](C[C@@H](O)[C@@H](O)N[*:3])N[*:1])[*:2]; hTyr(3S-OH,4S-OH) = N[C@H](C(=O)O)[C@H](O)[C@@H](O)c1ccc(O)cc1; Pro(3S-OH,4S-Me) = C[C@H]1CN[C@H](C(=O)O)[C@H]1O; Hyp = O=C(O)[C@@H]1C[C@@H](O)CN1

What was measured:
Nakaseomyces glabratus [1] = test: Antifungal activity against Candida glabrata isolate 21900 expressing Fks1p D632G mutant and wild type Fks2p by CLSI method; format: functional
[2] = Inhibition of Candida glabrata isolate 3168 wild type 1,3-beta-D-glucan synthase; set-up: species or system Nakaseomyces glabratus
How it was run: (§1)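 Cells grown in YPD broth at 35°C with vigorous shaking to early stationary phase. Membrane protein extracted and glucan synthase partially purified by product entrapment. Filtration polymerization assay measured [3H]glucose incorporation into product, started by adding enzyme. Echinocandin serial dilutions spanned 0.01–10,000 ng/ml, with 1% DMSO controls for anidulafungin. IC50 from variable-slope sigmoidal fit.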

[3] = molecular target: 1,3-beta-glucan synthase component FKS1 (Candida glabrata, UniProt E2GKZ4, S629P); test: Inhibition of Candida glabrata isolate 5847 1,3-beta-D-glucan synthase Fks1p S629P mutant/wild type Fks2p; set-up: species or system Nakaseomyces glabratus; how it was run: as §1
[4] = Inhibition of Candida glabrata isolate 218 wild type 1,3-beta-D-glucan synthase; set-up: species or system Nakaseomyces glabratus; how it was run: as §1
[5] = molecular target: 1,3-beta-glucan synthase component FKS1 (Candida glabrata, UniProt E2GKZ4, D632G); test: Inhibition of Candida glabrata isolate 21900 1,3-beta-D-glucan synthase Fks1p D632G mutant/wild type Fks2p; set-up: species or system Nakaseomyces glabratus; how it was run: as §1
[6] = Inhibition of Candida glabrata isolate 42971 1,3-beta-D-glucan synthase Fks1p D632Y mutant/Fks2p R1377STOP mutant; set-up: species or system Nakaseomyces glabratus; how it was run: as §1
Nakaseomyces glabratus [7] = test: Antifungal activity against Candida glabrata isolate 234 expressing wild type Fks1p and Fks2p F659V mutant by CLSI method in presence of 50% human serum; format: functional
How it was run: (§2)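 Broth microdilution MIC per CLSI M27-A3 in RPMI 1640 supplemented with 50% serum. Caspofungin and micafungin stocks in sterile water; anidulafungin stock in 100% DMSO; stocks kept at −86°C.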

Nakaseomyces glabratus [8] = test: Ratio of IC50 for Candida glabrata wild type 1,3-beta-glucan synthase to IC50 for Candida glabrata 1,3-beta-glucan synthase mutant
Nakaseomyces glabratus [9] = test: Antifungal activity against Candida glabrata ATCC 90030 expressing wild type Fks1p and Fks2p by CLSI method; format: functional
How it was run: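 Broth microdilution MIC per CLSI M27-A3 in RPMI 1640 medium, also run in RPMI 1640 with 50% serum. Wild-type control strain. Caspofungin and micafungin dissolved in sterile distilled water and anidulafungin in 100% DMSO; stock solutions stored at −86°C. Geometric means used to compare MICs.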

1,3-beta-glucan synthase [10] = molecular target: 1,3-beta-glucan synthase (Candida glabrata, UniProt F5BCZ9, F659S); test: Inhibition of Candida glabrata isolate 41026 1,3-beta-D-glucan synthase wild type Fks1p/Fks2p F659S mutant; set-up: species or system Nakaseomyces glabratus; how it was run: as §1
Nakaseomyces glabratus [11] = test: Antifungal activity against Candida glabrata isolate 5847 expressing Fks1p S629P mutant and wild type Fks2p by CLSI method; format: functional
How it was run: (§3)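 Broth microdilution MIC per CLSI M27-A3 in RPMI 1640 medium without serum. Caspofungin and micafungin stocks in sterile water; anidulafungin stock in 100% DMSO; stocks kept at −86°C.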

1,3-beta-glucan synthase [12] = molecular target: 1,3-beta-glucan synthase (Candida glabrata, UniProt F5BCZ9, D666E); test: Inhibition of Candida glabrata isolate 42031 1,3-beta-D-glucan synthase wild type Fks1p/Fks2p D666E mutant; set-up: species or system Nakaseomyces glabratus; how it was run: as §1
Nakaseomyces glabratus [13] = test: Antifungal activity against Candida glabrata isolate 42971 expressing Fks1p D632Y mutant and Fks2p R1377STOP mutant by CLSI method; format: functional; how it was run: as §3
Nakaseomyces glabratus [14] = test: Antifungal activity against Candida glabrata isolate 42971 expressing Fks1p D632Y mutant and Fks2p R1377STOP mutant by CLSI method in presence of 50% human serum; format: functional; how it was run: as §2
Nakaseomyces glabratus [15] = test: Antifungal activity against Candida glabrata isolate 51916 expressing wild type Fks1p and Fks2p P667T mutant by CLSI method; format: functional; how it was run: as §3
Nakaseomyces glabratus [16] = test: Antifungal activity against Candida glabrata isolate 42997 expressing Fks1p F625S mutant and wild type Fks2p by CLSI method in presence of 50% human serum; format: functional; how it was run: as §2
1,3-beta-glucan synthase [17] = molecular target: 1,3-beta-glucan synthase (Candida glabrata, UniProt F5BCZ9, S663P); test: Inhibition of Candida glabrata isolate 3830 1,3-beta-D-glucan synthase wild type Fks1p/Fks2p S663P mutant; set-up: species or system Nakaseomyces glabratus; how it was run: as §1
1,3-beta-glucan synthase (Candida glabrata, UniProt F5BCZ9, S663P), sequence (F5BCZ9 entry or part of it S663P): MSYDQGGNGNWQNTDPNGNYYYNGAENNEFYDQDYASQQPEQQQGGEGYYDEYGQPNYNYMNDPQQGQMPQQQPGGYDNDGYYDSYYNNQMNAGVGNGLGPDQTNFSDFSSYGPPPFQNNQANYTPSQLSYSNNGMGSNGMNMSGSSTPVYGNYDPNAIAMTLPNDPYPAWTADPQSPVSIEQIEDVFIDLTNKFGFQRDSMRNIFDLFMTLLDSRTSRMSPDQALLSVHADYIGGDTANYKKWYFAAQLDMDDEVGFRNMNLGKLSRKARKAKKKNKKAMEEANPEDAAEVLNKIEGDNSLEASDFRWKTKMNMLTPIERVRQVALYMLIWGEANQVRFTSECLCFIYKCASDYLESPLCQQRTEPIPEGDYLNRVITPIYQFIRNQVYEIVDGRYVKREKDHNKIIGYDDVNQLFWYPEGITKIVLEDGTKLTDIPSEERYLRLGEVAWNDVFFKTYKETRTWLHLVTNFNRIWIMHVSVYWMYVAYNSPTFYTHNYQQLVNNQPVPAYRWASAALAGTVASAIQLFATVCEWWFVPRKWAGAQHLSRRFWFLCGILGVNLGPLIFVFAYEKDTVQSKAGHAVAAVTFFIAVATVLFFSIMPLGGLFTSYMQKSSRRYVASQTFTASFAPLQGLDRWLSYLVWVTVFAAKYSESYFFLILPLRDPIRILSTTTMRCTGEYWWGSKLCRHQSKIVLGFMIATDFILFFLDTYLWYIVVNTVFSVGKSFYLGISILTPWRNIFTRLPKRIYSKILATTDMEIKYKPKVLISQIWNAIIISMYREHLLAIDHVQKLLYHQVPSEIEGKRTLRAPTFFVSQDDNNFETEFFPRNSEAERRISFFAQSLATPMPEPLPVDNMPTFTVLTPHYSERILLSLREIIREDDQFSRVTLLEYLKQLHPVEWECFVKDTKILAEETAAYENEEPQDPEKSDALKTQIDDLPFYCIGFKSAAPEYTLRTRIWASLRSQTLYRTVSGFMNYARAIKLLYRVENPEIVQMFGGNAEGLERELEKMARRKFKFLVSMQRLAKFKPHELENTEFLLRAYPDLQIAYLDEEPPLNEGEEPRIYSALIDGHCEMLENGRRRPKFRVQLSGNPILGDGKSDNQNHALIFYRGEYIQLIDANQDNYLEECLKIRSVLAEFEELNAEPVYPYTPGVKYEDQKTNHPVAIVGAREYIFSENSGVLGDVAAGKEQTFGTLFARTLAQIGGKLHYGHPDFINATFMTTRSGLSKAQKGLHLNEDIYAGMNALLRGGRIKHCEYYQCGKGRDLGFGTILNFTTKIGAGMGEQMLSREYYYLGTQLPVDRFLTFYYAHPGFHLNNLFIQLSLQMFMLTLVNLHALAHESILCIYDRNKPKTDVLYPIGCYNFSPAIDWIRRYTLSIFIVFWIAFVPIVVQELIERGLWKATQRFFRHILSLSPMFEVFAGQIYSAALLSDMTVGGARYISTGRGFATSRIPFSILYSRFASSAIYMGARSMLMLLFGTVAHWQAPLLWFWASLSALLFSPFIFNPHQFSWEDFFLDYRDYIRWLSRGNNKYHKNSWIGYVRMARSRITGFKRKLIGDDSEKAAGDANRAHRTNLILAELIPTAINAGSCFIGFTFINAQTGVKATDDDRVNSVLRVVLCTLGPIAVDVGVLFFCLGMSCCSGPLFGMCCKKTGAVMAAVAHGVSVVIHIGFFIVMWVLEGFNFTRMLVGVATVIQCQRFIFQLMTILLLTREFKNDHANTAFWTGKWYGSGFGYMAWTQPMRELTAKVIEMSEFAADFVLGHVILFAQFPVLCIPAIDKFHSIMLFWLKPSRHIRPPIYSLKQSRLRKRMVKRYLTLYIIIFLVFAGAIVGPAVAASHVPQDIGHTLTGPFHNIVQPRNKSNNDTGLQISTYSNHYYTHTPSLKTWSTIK

Nakaseomyces glabratus [18] = test: Antifungal activity against Candida glabrata isolate 42031 expressing wild type Fks1p and Fks2p D666E mutant by CLSI method; format: functional; how it was run: as §3
Nakaseomyces glabratus [19] = test: Antifungal activity against Candida glabrata isolate 3168 expressing wild type Fks1p and Fks2p by CLSI method; format: functional; how it was run: as §3
Nakaseomyces glabratus [20] = test: Antifungal activity against Candida glabrata isolate 42997 expressing Fks1p F625S mutant and wild type Fks2p by CLSI method; format: functional; how it was run: as §3
Nakaseomyces glabratus [21] = test: Antifungal activity against Candida glabrata isolate 3830 expressing wild type Fks1p and Fks2p S663P mutant by CLSI method in presence of 50% human serum; format: functional; how it was run: as §2
Nakaseomyces glabratus [22] = test: Antifungal activity against Candida glabrata isolate 5416 expressing wild type Fks1p and Fks2p W1375L mutant by CLSI method in presence of 50% human serum; format: functional; how it was run: as §2
Nakaseomyces glabratus [23] = test: Antifungal activity against Candida glabrata isolate 3169 expressing Fks1p D632E mutant and wild type Fks2p by CLSI method; format: functional; how it was run: as §3
Nakaseomyces glabratus [24] = test: Antifungal activity against Candida glabrata ATCC 90030 expressing wild type Fks1p and Fks2p by CLSI method in presence of 50% human serum; format: functional; how it was run: as §2
Nakaseomyces glabratus [25] = test: Antifungal activity against Candida glabrata isolate 234 expressing wild type Fks1p and Fks2p F659V mutant by CLSI method; format: functional; how it was run: as §3
[26] = Inhibition of Candida glabrata ATCC 90030 wild type 1,3-beta-D-glucan synthase; set-up: species or system Nakaseomyces glabratus; how it was run: as §1
Nakaseomyces glabratus [27] = test: Antifungal activity against Candida glabrata isolate 3168 expressing wild type Fks1p and Fks2p by CLSI method in presence of 50% human serum; format: functional; how it was run: as §2
Nakaseomyces glabratus [28] = test: Antifungal activity against Candida glabrata isolate 51916 expressing wild type Fks1p and Fks2p P667T mutant by CLSI method in presence of 50% human serum; format: functional; how it was run: as §2
1,3-beta-glucan synthase [29] = molecular target: 1,3-beta-glucan synthase (Candida glabrata, UniProt F5BCZ9, F659V); test: Inhibition of Candida glabrata isolate 234 1,3-beta-D-glucan synthase wild type Fks1p/Fks2p F659V mutant; set-up: species or system Nakaseomyces glabratus; how it was run: as §1
[30] = molecular target: 1,3-beta-glucan synthase component FKS1 (Candida glabrata, UniProt E2GKZ4, D632E); test: Inhibition of Candida glabrata isolate 3169 1,3-beta-D-glucan synthase Fks1p D632E mutant/wild type Fks2p; set-up: species or system Nakaseomyces glabratus; how it was run: as §1
[31] = molecular target: 1,3-beta-glucan synthase component FKS1 (Candida glabrata, UniProt E2GKZ4, F625S); test: Inhibition of Candida glabrata isolate 42997 1,3-beta-D-glucan synthase Fks1p F625S mutant/wild type Fks2p; set-up: species or system Nakaseomyces glabratus; how it was run: as §1
1,3-beta-glucan synthase component FKS1 (Candida glabrata, UniProt E2GKZ4, F625S), sequence (E2GKZ4 entry or part of it F625S): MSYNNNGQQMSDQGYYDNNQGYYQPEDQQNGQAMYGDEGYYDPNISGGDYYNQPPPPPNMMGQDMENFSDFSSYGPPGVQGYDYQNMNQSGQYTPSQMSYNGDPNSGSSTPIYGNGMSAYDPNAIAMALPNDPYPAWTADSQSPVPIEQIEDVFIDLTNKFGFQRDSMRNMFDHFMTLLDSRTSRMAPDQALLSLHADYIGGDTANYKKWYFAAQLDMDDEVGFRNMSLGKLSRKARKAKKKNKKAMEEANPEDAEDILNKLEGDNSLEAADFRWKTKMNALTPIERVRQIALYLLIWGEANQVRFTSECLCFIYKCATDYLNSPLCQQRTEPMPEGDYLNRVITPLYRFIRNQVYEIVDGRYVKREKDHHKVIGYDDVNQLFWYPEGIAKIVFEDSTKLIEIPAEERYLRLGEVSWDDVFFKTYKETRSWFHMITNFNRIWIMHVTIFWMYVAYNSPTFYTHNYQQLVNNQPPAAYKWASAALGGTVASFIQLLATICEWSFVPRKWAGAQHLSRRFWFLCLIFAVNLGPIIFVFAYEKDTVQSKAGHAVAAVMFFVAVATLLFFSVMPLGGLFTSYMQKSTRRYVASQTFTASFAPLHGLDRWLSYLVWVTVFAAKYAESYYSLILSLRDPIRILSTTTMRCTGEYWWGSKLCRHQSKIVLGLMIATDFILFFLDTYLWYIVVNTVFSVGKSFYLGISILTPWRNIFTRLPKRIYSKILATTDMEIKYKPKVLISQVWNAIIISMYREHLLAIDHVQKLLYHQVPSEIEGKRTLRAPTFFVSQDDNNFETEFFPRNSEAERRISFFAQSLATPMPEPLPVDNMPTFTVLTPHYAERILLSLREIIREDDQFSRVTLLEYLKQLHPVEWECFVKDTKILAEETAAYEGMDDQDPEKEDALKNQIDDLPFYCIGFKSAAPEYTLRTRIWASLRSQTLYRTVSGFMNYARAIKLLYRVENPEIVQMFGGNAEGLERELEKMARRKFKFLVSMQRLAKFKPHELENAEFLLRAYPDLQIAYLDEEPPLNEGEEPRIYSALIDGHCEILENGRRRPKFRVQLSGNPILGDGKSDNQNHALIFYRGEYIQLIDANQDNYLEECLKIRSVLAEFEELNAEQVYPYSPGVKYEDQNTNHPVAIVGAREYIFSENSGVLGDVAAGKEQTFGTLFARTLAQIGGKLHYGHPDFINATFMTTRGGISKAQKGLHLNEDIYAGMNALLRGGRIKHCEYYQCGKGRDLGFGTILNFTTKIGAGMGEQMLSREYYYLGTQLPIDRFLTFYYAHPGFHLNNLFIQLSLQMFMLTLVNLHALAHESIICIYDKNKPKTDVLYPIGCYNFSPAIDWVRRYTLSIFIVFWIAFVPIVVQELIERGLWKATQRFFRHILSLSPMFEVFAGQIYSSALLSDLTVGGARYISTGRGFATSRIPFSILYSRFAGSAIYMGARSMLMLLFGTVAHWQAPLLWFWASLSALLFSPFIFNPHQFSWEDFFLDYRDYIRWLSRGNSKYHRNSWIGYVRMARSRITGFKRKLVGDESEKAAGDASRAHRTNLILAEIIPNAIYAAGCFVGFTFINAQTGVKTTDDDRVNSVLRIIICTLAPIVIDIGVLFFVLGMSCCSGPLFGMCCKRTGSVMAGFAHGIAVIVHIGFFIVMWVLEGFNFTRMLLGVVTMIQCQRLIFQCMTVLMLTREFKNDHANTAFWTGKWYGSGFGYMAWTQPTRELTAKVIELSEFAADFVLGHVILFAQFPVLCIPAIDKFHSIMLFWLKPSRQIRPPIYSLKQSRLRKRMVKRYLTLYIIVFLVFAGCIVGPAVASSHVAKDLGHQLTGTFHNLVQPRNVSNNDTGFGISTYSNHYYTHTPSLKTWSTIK

[32] = Inhibition of Candida glabrata isolate 31498 1,3-beta-D-glucan synthase wild type Fks1p/Fks2p F659 deletion mutant; set-up: species or system Nakaseomyces glabratus; how it was run: as §1
Nakaseomyces glabratus [33] = test: Antifungal activity against Candida glabrata isolate 218 expressing wild type Fks1p and Fks2p by CLSI method in presence of 50% human serum; format: functional; how it was run: as §2
Nakaseomyces glabratus [34] = test: Antifungal activity against Candida glabrata isolate 5847 expressing Fks1p S629P mutant and wild type Fks2p by CLSI method in presence of 50% human serum; format: functional; how it was run: as §2

Molecule `CCCCCOc1ccc(-c2ccc(-c3ccc(C(=O)N[C@H]4C[C@@H](O)[C@@H](O)NC(=O)[C@@H]5[C@@H](O)[C@@H](C)CN5C(=O)[C@H]([C@@H](C)O)NC(=O)[C@H]([C@H](O)[C@@H](O)c5ccc(O)cc5)NC(=O)[C@@H]5C[C@@H](O)CN5C(=O)[C@H]([C@@H](C)O)NC4=O)cc3)cc2)cc1` [ANIDULAFUNGIN] ({pTerphenylCO(4''-OnC5H11)}-[Orn(4R-OH,5R-OH)]T[Hyp][hTyr(3S-OH,4S-OH)]T[Pro(3S-OH,4S-Me)]; lactam 1-C) has an MIC (Nakaseomyces glabratus [1]) of 1 µg/mL (≈ 0.877 µM), an IC50 [2] of 0.00158 µg/mL (≈ 0.00139 µM) and an IC50 [3] of 3380 nM. For the same molecule, the IC50 [4] was 0.00125 µg/mL (≈ 0.0011 µM), the IC50 [5] was 89.3 nM and the IC50 [6] was 2.5435 µg/mL (≈ 2.23 µM). It also gave an MIC (Nakaseomyces glabratus [7]) of 8 µg/mL, a Ratio IC50 (Nakaseomyces glabratus [8]) of 54 and an MIC (Nakaseomyces glabratus [9]) of 0.06 µg/mL (≈ 0.0526 µM). It also gave an IC50 (1,3-beta-glucan synthase [10]) of 753 nM, an MIC (Nakaseomyces glabratus [11]) of 4 µg/mL (≈ 3.51 µM) and an IC50 (1,3-beta-glucan synthase [12]) of 112 nM. The MIC (Nakaseomyces glabratus [13]) was 4 µg/mL (≈ 3.51 µM), the MIC (Nakaseomyces glabratus [14]) was 8 µg/mL and the MIC (Nakaseomyces glabratus [15]) was 1.59 µg/mL (≈ 1.39 µM). For the same molecule, the MIC (Nakaseomyces glabratus [16]) was 8 µg/mL, the IC50 (1,3-beta-glucan synthase [17]) was 3510 nM and the MIC (Nakaseomyces glabratus [18]) was 1 µg/mL (≈ 0.877 µM). The MIC (Nakaseomyces glabratus [19]) was 0.03 µg/mL (≈ 0.0263 µM), the MIC (Nakaseomyces glabratus [20]) was 2 µg/mL (≈ 1.75 µM) and the MIC (Nakaseomyces glabratus [21]) was 8 µg/mL. The MIC (Nakaseomyces glabratus [22]) was 4 µg/mL, the MIC (Nakaseomyces glabratus [23]) was 2 µg/mL (≈ 1.75 µM) and the MIC (Nakaseomyces glabratus [24]) was 0.5 µg/mL. For the same molecule, the MIC (Nakaseomyces glabratus [25]) was 1 µg/mL (≈ 0.877 µM), the IC50 [26] was 0.00191 µg/mL (≈ 0.00168 µM) and the MIC (Nakaseomyces glabratus [27]) was 0.5 µg/mL. The MIC (Nakaseomyces glabratus [28]) was 8 µg/mL, the IC50 (1,3-beta-glucan synthase [29]) was 75.9 nM and the IC50 [30] was 133 nM. It also gave an IC50 [31] of 97 nM, an IC50 [32] of 0.16 µg/mL (≈ 0.14 µM) and an MIC (Nakaseomyces glabratus [33]) of 0.5 µg/mL. The MIC (Nakaseomyces glabratus [34]) was 8 µg/mL.
